An excerpt weighted towards active compounds, which were near 1.4% of everything screened.
FXIa inh: blocks human coagulation factor XIa protease activity | AID 798 | inhibition, % at 5 µM | hit rate 0.14% among 220,000 | purified FXIa, Boc-Glu-Ala-Arg-AMC fluorogenic substrate;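 active = inhibition of at least 40%; inactive = inhibition below 40%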;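 also: fluorescence of freed AMC excited at 355 nm; 0% = enzyme without compound and 100% = no enzyme blank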
KLK5 inh: inhibitors of human kallikrein 5; AID 873; recombinant hK5, fluorogenic AMC substrate cleavage; hit rate 0.59% among 210,000; inhibition, % at 5 µM;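 active = inhibition of 40% or more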;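 also: 0% = enzyme controls without compound and 100% = no-enzyme blanks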
thrombin 1536: thrombin (human) inhibition | alpha-thrombin, Boc-VPR-AMC fluorogenic substrate cleavage | inhibition, % at 5 µM | hit rate 0.26% among 220,000;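 active = inhibition at or above 40%; inactive = inhibition below 40%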;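 also: 0% = enzyme with no compound and 100% = wells without enzyme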
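Material: human alpha-thrombin enzyme / Medium: pH 7.5 Tris (50 mM) with NaCl 150 mM, Tween 20 0.05% / Compound: single-point dosing at 5 µM, 0.2% DMSO / Incubation: enzyme reaction carried out at room temperature / Detection: AMC fluorescence, 355/460 nm / Read-out basis: percent inhibition scaled between no-compound controls and no-enzyme blanks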
Calpain2 inh: calpain II (pig) inhibition | purified calpain II, fluorogenic peptide substrate, 30 min | inhibition, % at 16 µM | hit rate 0.37% among 220,000;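 active = inhibition above about 50%, limit read from the data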
FXIIa inh: inhibitors of human coagulation factor XIIa; P00748; purified FXIIa, Boc-QGR-AMC fluorogenic substrate, 2 h; inhibition, % at 5 µM; hit rate 0.3% among 220,000; in the data active = inhibition above about 40%;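 also: 0% = enzyme with no compound and 100% = blank without enzyme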
Target sequence (P00748 20-372 limits assumed): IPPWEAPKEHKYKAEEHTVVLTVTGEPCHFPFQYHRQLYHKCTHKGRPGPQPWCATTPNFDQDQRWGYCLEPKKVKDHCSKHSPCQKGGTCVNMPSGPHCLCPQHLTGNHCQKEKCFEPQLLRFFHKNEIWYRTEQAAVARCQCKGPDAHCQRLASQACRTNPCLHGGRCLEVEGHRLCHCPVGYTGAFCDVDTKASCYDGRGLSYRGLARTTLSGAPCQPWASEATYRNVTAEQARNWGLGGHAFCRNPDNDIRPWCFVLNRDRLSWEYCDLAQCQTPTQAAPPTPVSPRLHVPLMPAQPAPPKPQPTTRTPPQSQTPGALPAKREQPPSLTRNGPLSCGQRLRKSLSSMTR
Target sequence (P00748 373-615 limits assumed): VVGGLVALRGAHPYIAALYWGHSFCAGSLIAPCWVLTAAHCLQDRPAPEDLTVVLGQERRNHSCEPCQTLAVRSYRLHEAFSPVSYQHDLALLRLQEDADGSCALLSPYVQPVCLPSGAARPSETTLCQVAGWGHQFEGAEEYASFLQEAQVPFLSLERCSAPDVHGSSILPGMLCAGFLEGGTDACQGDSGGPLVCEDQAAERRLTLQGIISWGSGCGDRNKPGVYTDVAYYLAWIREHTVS
Starred values were filed as active, the others as inactive.

For Cc1ccc(OCC(=O)Nc2cc(S(=O)(=O)N3CCOCC3)ccc2Cl)c([N+](=O)[O-])n1 the results were FXIa inh -4, KLK5 inh -3, thrombin 1536 -1, Calpain2 inh -20 and FXIIa inh 5.
CCCCCc1ccc(OCCCC[n+]2ccc(C)cc2)c(CCCCC)c1 was read as FXIa inh 3, KLK5 inh 40*, thrombin 1536 9, Calpain2 inh 8 and FXIIa inh 11.
Screening COc1ccc(C(C)NC(=O)c2ccccc2Cl)cc1OC (configuration not stated) returned FXIa inh -1, KLK5 inh -12, thrombin 1536 -3, Calpain2 inh -6 and FXIIa inh 0.
`CCOCCn1c(CN2CCOCC2)nc2c1c(=O)[nH]c(=O)n2C` gave FXIa inh -7, KLK5 inh 41*, thrombin 1536 -6, Calpain2 inh -14 and FXIIa inh 2.
`Nc1nc(-c2ccco2)c(-c2ccco2)s1` gave FXIa inh 7, KLK5 inh -12, thrombin 1536 4, Calpain2 inh -59 and FXIIa inh 18.
`Cc1ccc(Sc2cnn(-c3ccccc3)c(=O)c2Cl)cc1` gave FXIa inh 0, KLK5 inh 8, thrombin 1536 1, Calpain2 inh 35 and FXIIa inh 6.
For c1ccc(N2CCN(c3ncnc4scc(-c5cccs5)c34)CC2)cc1 the results were FXIa inh -1, KLK5 inh -3, thrombin 1536 0, Calpain2 inh 54* and FXIIa inh 15.
For C=CCNC(=O)C(C#N)c1nc2ccccc2nc1N1CCN(Cc2ccccc2)CC1 (configuration not stated) the results were FXIa inh 16, KLK5 inh 35, thrombin 1536 104*, Calpain2 inh -83 and FXIIa inh 23.
COc1ccc(NC(=S)NCCc2c(C)[nH]c3ccc(OC)cc23)cc1 was read as FXIa inh -4, KLK5 inh -3, thrombin 1536 -5, Calpain2 inh 62* and FXIIa inh 6.
For COC(=O)[C@H](CCSC)NC(=O)Nc1cccc(Br)c1 the results were FXIa inh 4, KLK5 inh -9, thrombin 1536 -7, Calpain2 inh -14 and FXIIa inh 8.
CCCS(=O)(=O)N1CCN(C2CCC(C)CC2)CC1 (configuration not stated) was read as FXIa inh -2, KLK5 inh 2, thrombin 1536 -9, Calpain2 inh -5 and FXIIa inh 7.
Screening COc1ccc(CCNC(=O)Cn2nnc(-c3ccc(N4CCOCC4)cc3)n2)cc1OC returned FXIa inh -9, KLK5 inh 126*, thrombin 1536 2, Calpain2 inh -37 and FXIIa inh -6.
`COc1ccccc1C(=O)Nc1ccc(S(=O)(=O)Nc2onc(C)c2C)cc1` gave FXIa inh -1, KLK5 inh 1, thrombin 1536 -9, Calpain2 inh -17 and FXIIa inh 5.
Screening COCCn1c(C)cc(C(=O)COC(=O)CNC(=O)c2ccccc2)c1C returned FXIa inh 9, KLK5 inh -6, thrombin 1536 -1, Calpain2 inh 59* and FXIIa inh 16.
CN(C)c1ccc(C(=O)NN2C(=O)c3ccccc3C2=O)cc1 was read as FXIa inh 0, KLK5 inh -4, thrombin 1536 -1, Calpain2 inh 31 and FXIIa inh 99*.
For Cc1ccc(F)c(C2C3C=CCC(c4cccc(-c5ccc(N(C)C)cc5)c4)C3C(=O)N2Cc2ccccc2)c1 (configuration not stated) the results were FXIa inh 1, KLK5 inh 2, thrombin 1536 0, Calpain2 inh -95 and FXIIa inh 5.
Screening CC(=O)Nc1cccc(C(=O)OCc2ccccc2)c1 returned FXIa inh 29, KLK5 inh 82*, thrombin 1536 11, Calpain2 inh 5 and FXIIa inh 16.
Screening C=CCc1cccc(/C=N/NC(=O)CNc2ccccc2)c1O returned FXIa inh -11, KLK5 inh -27, thrombin 1536 46*, Calpain2 inh 2 and FXIIa inh -2.
`Cn1nc(C(F)(F)F)c2cc(NC(=O)OCc3ccc(F)cc3)sc21` gave FXIa inh -6, KLK5 inh -6, thrombin 1536 -5, Calpain2 inh 90* and FXIIa inh 3.
Screening O=C(CCCN1C(=O)c2ccccc2C1=O)N1CCC(c2ccccc2)C1 (configuration not stated) returned FXIa inh -24, KLK5 inh 13, thrombin 1536 -3, Calpain2 inh 51* and FXIIa inh -5.
Screening COc1ccccc1C(=O)C1Nc2ccccc2-c2nnc(SC)nc2O1 (configuration not stated) returned FXIa inh 9, KLK5 inh -23, thrombin 1536 2, Calpain2 inh -10 and FXIIa inh 19.
`CCc1ccc(C2c3[nH]c4ccccc4c3CCN2C(=O)c2cc[n+]([O-])cc2)cc1` (configuration not stated) gave FXIa inh 16, KLK5 inh 50*, thrombin 1536 36, Calpain2 inh -25 and FXIIa inh 30.
Screening Nc1nc(Cl)cc(Sc2ccc(F)cc2)n1 returned FXIa inh -10, KLK5 inh -11, thrombin 1536 -19, Calpain2 inh -25 and FXIIa inh 0.
CC(C)[C@H](NC(=O)OC(C)(C)C)C(=O)N/N=C/c1cccc2nccnc12 was read as FXIa inh 16, KLK5 inh 36, thrombin 1536 31, Calpain2 inh -16 and FXIIa inh 8.
Screening CC1(C)Oc2ccc(C(=O)NC3CCCC3)cc2N(CC(=O)NC2CCCC2)C1=O returned FXIa inh 20, KLK5 inh 10, thrombin 1536 1, Calpain2 inh 30 and FXIIa inh 64*.
Cn1c(N)c(C(=O)COC(=O)c2ccccn2)c(=O)n(C)c1=O was read as FXIa inh -3, KLK5 inh 0, thrombin 1536 -6, Calpain2 inh -3 and FXIIa inh 3.
For Cc1ccc(NC(=O)c2ccco2)c(NC(=O)C2CCCO2)c1 (configuration not stated) the results were FXIa inh -7, KLK5 inh -11, thrombin 1536 -2, Calpain2 inh -7 and FXIIa inh 1.
For COc1ccc(COC(=O)Nc2cc3c(C(F)(F)F)nn(C)c3s2)cc1 the results were FXIa inh -6, KLK5 inh -4, thrombin 1536 -5, Calpain2 inh 62* and FXIIa inh 7.
`COC(=O)C(NC(=O)c1ccco1)(Nc1ccc(Br)cn1)C(F)(F)F` (configuration not stated) gave FXIa inh -3, KLK5 inh -4, thrombin 1536 -4, Calpain2 inh 15 and FXIIa inh 16.
`Cc1ccc(NC(=O)COc2cccc(/C=C3\SC(=S)N(CCC(=O)O)C3=O)c2)cc1Cl` gave FXIa inh 4, KLK5 inh 11, thrombin 1536 2, Calpain2 inh 76* and FXIIa inh 13.
O=C(CSc1ncn[nH]1)c1cc2ccccc2o1 was read as FXIa inh 5, KLK5 inh -3, thrombin 1536 -5, Calpain2 inh -26 and FXIIa inh 4.

High-throughput results (PubChem BioAssay)
